Columns and labels:
[1] = previously reported; cited from earlier work
[2] = in DMSO; cited from earlier work
[3] = format: in vivo; conditions: 10 nmol (0.4 mg/kg) intravenously, mice, 4 h post-injection
Summary of the method: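 Nude mice (about 25 g) were anesthetized with ip ketamine/xylazine, given 10 nmol (0.4 mg/kg) conjugate iv in saline, and imaged 4 h later. Excitation was 745-779 nm light at 14 mW cm-2, with 800-848 nm emission and fixed exposure. SBR is tissue signal over neighbouring muscle or skin. For biodistribution, mice were killed at 30-240 min and organs resected and imaged; n ≥ 3 per time point.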

In the case of `CC1(C)C(/C=C/C2=C(Oc3ccc(CCC(=O)NCCC(O)(P(=O)([O-])O)P(=O)(O)O)cc3)C(=C\C=C3/N(CCCCS(=O)(=O)O)c4ccc(S(=O)(=O)O)cc4C3(C)C)/CCC2)=[N+](CCCCS(=O)(=O)O)c2ccc(S(=O)(=O)O)cc21` (stereo not drawn) [Pam78], the “binding to hydroxyapatite (HA) in vitro and in vivo (in words)” value [1] is listed as “rapid and specific binding to hydroxyapatite (HA) in vitro and in vivo”.
In the case of `CC1(C)C(/C=C/C=C/C=C/C=C2\N(CCCCS(=O)(=O)[O-])c3ccc4ccccc4c3C2(C)C)=[N+](CCCCS(=O)(=O)[O-])c2ccc3ccccc3c21.[Na+]` [ICG], the “QY of calibration standard” value [2] is listed as 13%.
For `CC1(C)C(/C=C/C2=C(Oc3ccc(S(=O)(=O)O)cc3)C(=C/C=C3/N(CCCCS(=O)(=O)O)c4ccc(S(=O)(=O)[O-])cc4C3(C)C)/CCC2)=[N+](CCCCCC(=O)O)c2ccc(S(=O)(=O)O)cc21` [CW800], the “location of NIR fluorescence signal / tissue uptake (in words)” value [3] was “elevated nonspecific background signals in the liver and skin”.

Reference: paper PMC4377729 (Theranostics, 2015)
